The source of these data is ChEMBL document CHEMBL4152296, “Synthesis, biological evaluation and molecular modeling of novel azaspiro dihydrotriazines as influenza virus inhibitors targeting the host factor dihydrofolate reductase (DHFR)” (Eur J Med Chem, 2018).

The test system of one series is Influenza A virus. Kind of series: Antiviral activity against Influenza A virus (A/Puerto Rico/8/34(H1N1)) infected in MDCK cells assessed as protection against virus-induced reduction in cell viability after 3 to 6 days by MTS assay. To be noted: A/Puerto Rico/8/1934(H1N1). In kind it is functional, organism-based. In outline: (§1)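 MDCK cells seeded at 9000/well and infected one day later (semiconfluent) with 100 CCID50 virus. Medium was FCS-free Ultra MDCK with 2 μg/mL TPCK-trypsin. Serial five-fold compound dilutions (top 100 μM) were added with the virus, followed by 3–6 days at 35 °C. MTS read-out gave % protection versus virus and mock controls. EC50 was interpolated from semi-log curves; mean of two or three experiments.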
A general note: Formazan colour is commonly taken as a measure of viable cells.

The subject of a further series is Influenza B virus. Kind of series: Antiviral activity against Influenza B virus B/Ned/537/05 infected in MDCK cells assessed as protection against virus-induced reduction in cell viability after 3 to 6 days by MTS assay. The class given is functional, organism-based. To be noted: B/Ned/537/05, MDCK. In outline:
as §1

Series [1] is described as follows: Cytotoxicity against MDCK cells assessed as alterations in normal cell morphology measured after 3 to 6 days by microscopic analysis. The class given is cell-based, Canis lupus familiaris. To be noted: dog. In outline: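 Uninfected MDCK cultures in FCS-free Ultra MDCK medium with trypsin received five-fold compound dilutions (up to […]) for 3–6 days at 35 °C. Microscopy scored morphology, and MCC was taken as the lowest concentration causing minimal rounding, shrinking or lysis.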

For the next series, the system named is MDCK. Put plainly: Cytotoxicity against MDCK cells assessed as reduction in cell viability measured after 3 to 6 days by MTS assay. The class given is cell-based, Canis lupus familiaris. To be noted: dog. In outline:
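Mock-infected MDCK plates were run in parallel (FCS-free Ultra MDCK medium with TPCK-trypsin) with serial five-fold dilutions up to […], 35 °C for 3–6 days. CC50 was interpolated from semi-log dose-response curves; mean of two or three experiments.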

Series [2] has as its system Respiratory syncytial virus. Put plainly: Antiviral activity against Respiratory syncytial virus Long infected in human HeLa cells assessed as inhibition of virus-induced cytopathic effect after 3 to 6 days by MTS based microscopy. In kind it is functional, organism-based.
The nature of series [3]: Cytotoxicity against human HeLa cells assessed as alterations in normal cell morphology measured after 3 to 6 days by microscopic analysis. The class given is cell-based. In outline:
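Mock-infected HeLa cultures in 2% FCS medium received serial five-fold dilutions […] for 3–6 days at 37 °C. MCC was the lowest concentration giving microscopically visible minimal change in cell morphology (rounding, shrinking, lysis).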

For the next series, the system named is Vero. Kind of series: Cytotoxicity against African green monkey Vero cells assessed as reduction in cell viability measured after 3 to 6 days by MTS assay. The class given is cell-based. As to conditions: chlorocebus sabaeus.
Another series relates to Human alphaherpesvirus 1. Put plainly: Antiviral activity against Herpes simplex virus type 1 infected in human HEL299 cells assessed as inhibition of virus-induced cytopathic effect after 3 to 6 days by MTS assay. The class given is functional, organism-based.
The test system of another series is Human alphaherpesvirus 2. Kind of series: Antiviral activity against Herpes simplex virus type 2 infected in human HEL299 cells assessed as inhibition of virus-induced cytopathic effect after 3 to 6 days by MTS assay. In kind it is functional, organism-based.
Another series concerns Vaccinia virus. Kind of series: Antiviral activity against Vaccinia virus infected in human HEL299 cells assessed as inhibition of virus-induced cytopathic effect after 3 to 6 days by MTS assay. In kind it is functional, organism-based. To be noted: Orthopoxvirus vaccinia.
A further series deals with Human adenovirus 2. Kind of series: Antiviral activity against Human adenovirus type 2 infected in human HEL299 cells assessed as inhibition of virus-induced cytopathic effect after 3 to 6 days by MTS assay. The class given is functional, organism-based. For orientation: Protection from cytopathic effect is a common read-out in antiviral testing.
The subject of series [4] is Human immunodeficiency virus. Put plainly: Antiviral activity against HIV. The class given is functional, organism-based.
The next series concerns Human coronavirus 229E. Kind of series: Antiviral activity against Human coronavirus 229E infected in human HEL299 cells assessed as inhibition of virus-induced cytopathic effect after 3 to 6 days by MTS assay. In kind it is functional, organism-based.
The next series deals with Human respirovirus 3. Put plainly: Antiviral activity against Parainfluenza virus 3 infected in African green monkey Vero cells assessed as inhibition of virus-induced cytopathic effect after 3 to 6 days by MTS assay. The class given is functional, organism-based.
In series [5] the test system is Vesicular stomatitis virus. Kind of series: Antiviral activity against Vesicular stomatitis virus infected in human HEL299 cells assessed as inhibition of virus-induced cytopathic effect after 3 to 6 days by MTS assay. The class given is functional, organism-based.
The subject of the next series is Sindbis virus. Put plainly: Antiviral activity against Sindbis virus infected in African green monkey Vero cells assessed as inhibition of virus-induced cytopathic effect after 3 to 6 days by MTS assay. In kind it is functional, organism-based.
The next series has as its system Yellow fever virus. Kind of series: Antiviral activity against Yellow fever virus infected in African green monkey Vero cells assessed as inhibition of virus-induced cytopathic effect after 3 to 6 days by MTS assay. In kind it is functional, organism-based.
For the next series, the system named is Punta Toro virus. Put plainly: Antiviral activity against Punta Toro virus infected in African green monkey Vero cells assessed as inhibition of virus-induced cytopathic effect after 3 to 6 days by MTS assay. In kind it is functional, organism-based.
Another series deals with Coxsackievirus B4. Kind of series: Antiviral activity against Coxsackie B4 virus infected in human HeLa cells assessed as inhibition of virus-induced cytopathic effect after 3 to 6 days by MTS assay. The class given is functional, organism-based.
For series [6], the system named is Mammalian orthoreovirus 1. Put plainly: Antiviral activity against Reovirus-1 infected in African green monkey Vero cells assessed as inhibition of virus-induced cytopathic effect after 3 to 6 days by MTS assay. In kind it is functional, organism-based.
In another series the target is T1, Dihydrofolate reductase (Homo sapiens, UniProt P00374).
T1 sequence (P00374 whole entry): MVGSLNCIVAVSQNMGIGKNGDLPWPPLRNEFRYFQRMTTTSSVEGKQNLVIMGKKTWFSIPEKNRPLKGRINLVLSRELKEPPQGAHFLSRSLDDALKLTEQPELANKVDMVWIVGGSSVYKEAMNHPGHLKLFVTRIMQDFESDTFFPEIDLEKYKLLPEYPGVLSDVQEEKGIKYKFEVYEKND
Put plainly: Binding affinity to human recombinant DHFR using dihydrofolate as substrate after 180 secs by spectrophotometric method. In outline: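 Recombinant human DHFR (0.42 μM) in TES buffer with inhibitor, 60 μM DHF, and 120 μM NADPH added last to start the reaction. Absorbance at 340 nm was followed for 180 s. Six concentrations (1–32 μM) were run in duplicate. IC50 came from Dixon plots assuming competitive inhibition. Ki = IC50/(1+[S]/Km), with DHF Km 5 μM.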

The source made the active and inactive calls. No cut-off for these calls is given here.

One may read the EC50 as the concentration giving half of the maximal effect. In general, CC50 refers to the concentration giving 50% cytotoxicity. In the case of `CC(C)(C)OC(=O)N1CCC2(CC1)N=C(N)N=C(N)N2c1cccc(Cl)c1`, the EC50 is 11 µM in the series with Influenza A virus, 24 µM in the series with Influenza B virus and more than 100 µM in [2]. Also, the MCC is not below 20 µM in series [1] and more than 100 µM in series [3]. Besides, the CC50 in the series on MDCK was more than 100 µM. The Activity entry in the series with Vero is given as “Non-Toxic”. Besides, the result (with Human alphaherpesvirus 1; with Human alphaherpesvirus 2; with Vaccinia virus; in the series on Human adenovirus 2; in series [4]; in the series on Human coronavirus 229E) was inactive. Moreover, the outcome (with Human respirovirus 3; in [5]; with Sindbis virus; with Yellow fever virus; with Punta Toro virus; with Coxsackievirus B4) was inactive. Further, the result in series [6] was inactive.

Turning to `CCCN1C(N)=NC(N)=NC12CCN(C(=O)c1c(C)noc1C)CC2`, the EC50 (in the series on Influenza A virus; in the series with Influenza B virus; in [2]) was more than 100 µM in each case. For the same compound, the MCC in series [1] and in series [3] was more than 100 µM in each case. In addition, in the series with MDCK, the CC50 is more than 100 µM. Also, the Activity result in the series with Vero is “Non-Toxic”. For the same compound, the outcome (with Human alphaherpesvirus 1; with Human alphaherpesvirus 2; in the series with Vaccinia virus; in the series with Human adenovirus 2; in [4]; in the series with Human coronavirus 229E) was inactive. Moreover, the result (in the series with Human respirovirus 3; in series [5]; in the series on Sindbis virus; in the series with Yellow fever virus; in the series with Punta Toro virus; with Coxsackievirus B4) was inactive. Moreover, the outcome in series [6] was inactive.

For the compound `COCCN1C(N)=NC(N)=NC12CCN(C(=O)Nc1ccc(OC)cc1)CC2`, the EC50 (with Influenza A virus; in the series with Influenza B virus; in series [2]) was more than 100 µM in each case. In addition, the MCC in [1] and in [3] was more than 100 µM in each case. In addition, the CC50 with MDCK was more than 100 µM. Further, the Activity entry in the series with Vero is “Non-Toxic”. Besides, the result (in the series with Human alphaherpesvirus 1; with Human alphaherpesvirus 2; in the series with Vaccinia virus; in the series on Human adenovirus 2; in series [4]; in the series on Human coronavirus 229E) was inactive. Further, the result (in the series on Human respirovirus 3; in [5]; with Sindbis virus; in the series on Yellow fever virus; in the series with Punta Toro virus; in the series on Coxsackievirus B4) was inactive. In addition, in series [6], the outcome was inactive.

`COCCN1C(N)=NC(N)=NC12CCN(C(=O)C1CC1)CC2`: the EC50 (in the series on Influenza A virus; in the series on Influenza B virus; in series [2]) was more than 100 µM each time. For the same compound, the MCC in series [1] and in [3] was more than 100 µM in each case. Moreover, the CC50 in the series on MDCK is more than 100 µM. In addition, in the series with Vero, the Activity result is on record as “Non-Toxic”. Besides, the result (in the series on Human alphaherpesvirus 1; in the series with Human alphaherpesvirus 2; with Vaccinia virus; in the series on Human adenovirus 2; in series [4]; in the series on Human coronavirus 229E) was inactive. Besides, the result (in the series with Human respirovirus 3; in series [5]; in the series with Sindbis virus; in the series with Yellow fever virus; with Punta Toro virus; with Coxsackievirus B4) was inactive. In [6], the outcome was inactive.

On to `NC1=NC2(CCN(C(=O)C3CCC3)CC2)N(c2cccc(Cl)c2)C(N)=N1`, for which the EC50 in the series with Influenza A virus is 35 µM; with Influenza B virus it was 7.7 µM; in [2] it was more than 100 µM. The MCC in series [1] is not below 20 µM; in series [3], more than 100 µM. Also, the half-maximal cytotoxic concentration (CC50) with MDCK is more than 100 µM. In the series with Vero, the Activity result is listed as “Non-Toxic”. Also, the outcome (in the series with Human alphaherpesvirus 1; with Human alphaherpesvirus 2; in the series with Vaccinia virus; in the series with Human adenovirus 2; in [4]; with Human coronavirus 229E) was inactive. Also, the outcome (in the series with Human respirovirus 3; in series [5]; with Sindbis virus; with Yellow fever virus; in the series with Punta Toro virus; in the series with Coxsackievirus B4) was inactive. Besides, the outcome in series [6] was inactive.

Turning to `CCCN1C(N)=NC(N)=NC12CCN(C(=O)NCCC(=O)OCC)CC2`, the EC50 (in the series with Influenza A virus; in the series on Influenza B virus; in [2]) was more than 100 µM in each case. Also, the MCC in series [1] and in series [3] was more than 100 µM in each case. For the same compound, the CC50 in the series with MDCK is more than 100 µM. Also, the Activity entry in the series on Vero is on record as “Non-Toxic”. For the same compound, the outcome (in the series on Human alphaherpesvirus 1; with Human alphaherpesvirus 2; in the series on Vaccinia virus; in the series on Human adenovirus 2; in series [4]; in the series on Human coronavirus 229E) was inactive. Also, the result (with Human respirovirus 3; in [5]; in the series on Sindbis virus; in the series on Yellow fever virus; in the series on Punta Toro virus; in the series on Coxsackievirus B4) was inactive. In addition, in [6], the outcome was inactive.

One may read the Ki as a measure of affinity in units of concentration, obtained from inhibition or displacement. As to `CCS(=O)(=O)N1CCC2(CC1)N=C(N)N=C(N)N2CCOC`, the EC50 in the series with Influenza A virus was more than 100 µM; with Influenza B virus it was 3 µM; in series [2], more than 100 µM. Also, the MCC in series [1] and in series [3] was more than 100 µM throughout. Also, in the series on MDCK, the CC50 was more than 100 µM. Moreover, the Activity result in the series on Vero is reported as “Non-Toxic”. For the same compound, the outcome (in the series on Human alphaherpesvirus 1; in the series on Human alphaherpesvirus 2; with Vaccinia virus; with Human adenovirus 2; in series [4]; in the series on Human coronavirus 229E) was inactive. The result (with Human respirovirus 3; in series [5]; in the series with Sindbis virus; in the series on Yellow fever virus; in the series on Punta Toro virus; in the series with Coxsackievirus B4) was inactive. Besides, the outcome in series [6] was inactive. Further, on Dihydrofolate reductase, the Ki was found to be 1.4 µM.
